In article PMC7427514 (Chem, 2020):

Key:
VPA mice and controls = experiment: Diuresis analysis in VPA mice and controls; format: in vivo, mouse; conditions: 0.2 mg kg−1 IP; young adult control and VPA mice; relative to vehicle
Summary of the method: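 VPA-model offspring were from C57BL/6J dams given 600 mg/kg VPA i.p. in PBS at gestational day 12.5; controls were included. Mice of both sexes received one i.p. dose of vehicle or test compound at 0.2 mg/kg, from a 1 mg/mL DMSO stock diluted in PBS to 0.02 mg/mL and injected at 10 μL/g. Urine volume was collected for 120 min.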

[1] = test system: valproic acid (VPA) mouse model of ASD; experiment: Marble burying test in VPA mice; format: in vivo; conditions: 0.2 mg kg−1 IP daily, chronic
Summary of the method: (§1)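 Male VPA-model mice (prenatal VPA 600 mg/kg i.p. at gestational day 12.5) and controls, 6–8 weeks old, were randomized to vehicle (2% DMSO in saline) or test compound 0.2 mg/kg i.p. daily for 21–28 days. Tests started after 1 week of treatment, 1 h post-injection, and were video-scored manually by a blind operator.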

GABAA receptors = experiment: Voltage-clamp recordings of GABA-evoked currents in neuronal cultures; format: cell-based; conditions: 10 μM bath application; 12–20 DIV hippocampal mouse neurons
Summary of the method: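 Cultured hippocampal mouse neurons at DIV12–20 were voltage-clamped at 22–24°C in extracellular solution. GABA-evoked currents (average of five sweeps) were recorded before and after bath application of test compound (10 μM). Cells with access resistance >25 MΩ or with >20% variation in GABA-current peak were excluded. Signals were sampled at 20 kHz and low-pass filtered at 10 kHz.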

[2] = test system: valproic acid (VPA) mouse model of ASD; experiment: Male-female interaction test in VPA mice; format: in vivo; conditions: 0.2 mg kg−1 IP daily, chronic
Summary of the method: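 Male VPA-model mice (6–8 weeks) and controls were dosed i.p. daily with vehicle or test compound at 0.2 mg/kg, with testing 1 h post-injection after at least 1 week of treatment. Each male was placed alone in a cage and habituated for 5 min. An unfamiliar C57BL/6J female was then introduced, and behavior was recorded for 5 min and scored blind.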

[3] = test system: WT and Ts65Dn hippocampal neurons; experiment: MQAE Cl− imaging in neuronal cultures; format: cell-based, mouse; conditions: 10 μM
Summary of the method: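 Hippocampal neurons from P2 WT and Ts65Dn pups were cultured on poly-L-lysine coverslips in Neurobasal-A/B-27. At 15 DIV they were loaded with 5 mM MQAE plus test compound (10 μM) or DMSO for 30 min at 37°C. Coverslips were then perfused with extracellular solution (pH 7.4) containing compound for 5 min at 25°C and imaged by confocal microscopy.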

[4] = test system: valproic acid (VPA) mouse model of ASD; experiment: Grooming test in VPA mice; format: in vivo; conditions: 0.2 mg kg−1 IP daily, chronic
Summary of the method: as §1

[5] = test system: Ts65Dn mice and WT littermates; experiment: Diuresis analysis in Ts65Dn mice and WT littermates; format: in vivo, mouse; conditions: 0.2 mg kg−1 IP; adult WT and Ts65Dn mice; relative to vehicle
Summary of the method: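 Adult (P60–120) Ts65Dn mice and WT littermates of both sexes received one i.p. dose of vehicle or test compound at 0.2 mg/kg. The dose was given from a 1 mg/mL DMSO stock diluted in PBS to 0.02 mg/mL and injected at 10 μL/g. Urine volume was collected for 2 h, after which mice were returned to home cages.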

NKCC2 = target: T1, NKCC2 (Homo sapiens, UniProt Q13621); experiment: Cl− influx assay in NKCC2-transfected HEK293 cells; format: cell-based; conditions: HEK293, read-out: NKCC2 inhibition
T1 sequence (Q13621 1-1099): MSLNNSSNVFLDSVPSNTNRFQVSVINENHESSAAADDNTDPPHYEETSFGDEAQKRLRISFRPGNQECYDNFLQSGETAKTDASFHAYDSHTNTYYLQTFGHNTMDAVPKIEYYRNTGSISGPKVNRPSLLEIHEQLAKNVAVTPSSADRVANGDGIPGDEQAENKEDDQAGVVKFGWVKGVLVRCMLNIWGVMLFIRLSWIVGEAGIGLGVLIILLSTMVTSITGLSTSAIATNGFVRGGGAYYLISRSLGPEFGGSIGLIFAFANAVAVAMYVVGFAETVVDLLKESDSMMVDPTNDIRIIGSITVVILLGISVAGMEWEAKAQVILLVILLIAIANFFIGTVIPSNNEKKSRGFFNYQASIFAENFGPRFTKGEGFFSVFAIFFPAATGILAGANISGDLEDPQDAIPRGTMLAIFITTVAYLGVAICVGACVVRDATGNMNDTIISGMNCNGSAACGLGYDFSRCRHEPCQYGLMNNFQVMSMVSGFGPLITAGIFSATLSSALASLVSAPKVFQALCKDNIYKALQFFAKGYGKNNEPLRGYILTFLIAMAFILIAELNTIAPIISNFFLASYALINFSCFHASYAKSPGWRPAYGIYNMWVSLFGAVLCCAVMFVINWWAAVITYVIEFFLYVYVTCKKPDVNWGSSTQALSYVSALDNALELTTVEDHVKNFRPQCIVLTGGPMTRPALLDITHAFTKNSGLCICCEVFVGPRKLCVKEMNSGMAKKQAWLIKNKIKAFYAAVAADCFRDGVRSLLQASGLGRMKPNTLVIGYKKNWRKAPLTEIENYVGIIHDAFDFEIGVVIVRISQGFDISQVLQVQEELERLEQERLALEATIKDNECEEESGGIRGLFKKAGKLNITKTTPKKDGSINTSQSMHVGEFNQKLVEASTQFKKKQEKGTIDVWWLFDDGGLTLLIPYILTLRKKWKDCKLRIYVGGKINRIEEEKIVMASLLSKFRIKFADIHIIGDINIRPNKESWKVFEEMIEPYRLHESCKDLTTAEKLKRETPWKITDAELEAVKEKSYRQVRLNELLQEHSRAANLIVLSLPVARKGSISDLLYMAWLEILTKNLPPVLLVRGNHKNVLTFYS
Summary of the method: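 HEK293 cells were co-transfected by lipofection with NKCC2 (in PRK5) or empty vector plus membrane-tagged Cl−-sensitive YFP, replated after 4 h, and assayed at 48 h. Test compound (10 or 100 μM) was applied for 30 min in Cl−-free hypotonic HEPES buffer, pH 7.4. Fluorescence (ex 485/em 535 nm) was read for 20 s baseline and 60 s after NaCl (74 mM final). Fluorescence decrease is expressed as % of DMSO control; four independent experiments, mean ± SEM.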

[6] = test system: 3DIV hippocampal mouse neurons; experiment: Ca2+ influx assay upon GABA application in immature; format: cell-based; conditions: for Ca2+ influx upon GABA application: 10, 100 μM, GABA 100 μM, compared with DMSO-treated controls; for cell viability (fluorescence level upon KCl application): KCl 90 mM, 3DIV neurons
KCC2 = target: T2, KCC2 (Homo sapiens, UniProt Q9H2X9); experiment: Tl influx assay in KCC2-transfected HEK293 cells; format: cell-based; conditions: 10 μM, versus control DMSO, mean ± SEM
T2 sequence (Q9H2X9 1-1139): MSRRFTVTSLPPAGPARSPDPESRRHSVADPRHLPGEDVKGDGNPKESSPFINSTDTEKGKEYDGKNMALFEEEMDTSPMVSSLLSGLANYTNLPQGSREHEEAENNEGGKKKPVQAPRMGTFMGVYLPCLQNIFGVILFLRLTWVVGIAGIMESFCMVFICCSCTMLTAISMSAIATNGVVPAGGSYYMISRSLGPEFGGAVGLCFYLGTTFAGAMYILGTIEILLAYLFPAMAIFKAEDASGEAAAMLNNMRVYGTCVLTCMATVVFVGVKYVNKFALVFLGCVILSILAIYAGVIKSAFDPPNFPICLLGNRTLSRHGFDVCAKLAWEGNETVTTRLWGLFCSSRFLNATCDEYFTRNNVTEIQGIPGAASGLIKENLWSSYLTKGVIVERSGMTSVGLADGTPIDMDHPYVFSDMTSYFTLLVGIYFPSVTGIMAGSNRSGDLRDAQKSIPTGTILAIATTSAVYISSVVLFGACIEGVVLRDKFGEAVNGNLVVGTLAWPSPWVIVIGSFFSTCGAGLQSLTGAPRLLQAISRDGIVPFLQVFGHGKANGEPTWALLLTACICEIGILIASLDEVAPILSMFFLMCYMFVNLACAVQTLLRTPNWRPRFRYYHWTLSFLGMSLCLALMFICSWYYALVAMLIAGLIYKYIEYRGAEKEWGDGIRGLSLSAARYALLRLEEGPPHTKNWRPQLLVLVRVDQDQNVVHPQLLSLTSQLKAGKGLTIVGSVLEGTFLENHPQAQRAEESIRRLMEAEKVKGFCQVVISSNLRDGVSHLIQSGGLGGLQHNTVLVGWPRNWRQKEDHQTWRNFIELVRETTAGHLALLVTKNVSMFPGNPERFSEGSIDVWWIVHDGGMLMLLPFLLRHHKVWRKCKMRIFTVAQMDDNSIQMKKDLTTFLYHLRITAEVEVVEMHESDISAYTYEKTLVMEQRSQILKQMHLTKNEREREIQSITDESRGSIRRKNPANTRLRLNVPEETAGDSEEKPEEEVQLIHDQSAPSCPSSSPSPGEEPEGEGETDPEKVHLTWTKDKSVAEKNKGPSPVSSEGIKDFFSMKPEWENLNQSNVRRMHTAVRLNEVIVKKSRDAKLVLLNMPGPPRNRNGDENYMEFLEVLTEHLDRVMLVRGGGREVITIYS
Summary of the method: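 KCC2 (in PRK5)- or mock-transfected HEK293 cells were loaded for 1 h with Tl-sensitive dye (1:1,000) and probenecid (1:100) in Cl−-free hypotonic solution, washed, then treated with test compound with 100 μM ouabain. Fluorescence (ex 485/em 535 nm) was read for 20 s baseline, 20 s after TlSO4 (2 mM final), then 60 s after NaCl (74 mM final). Mock ΔF/F0 (last 10 s) was subtracted; fluorescence increase is expressed as % of DMSO control.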

Row | Structure (SMILES) | diuretic effect (urine volume for 2 h) (VPA mice and controls) | repetitive behaviors in the marble burying test [1] | inhibitory activity on GABAA receptors (GABA-evoked currents) (GABAA receptors) | sociability during male-female interaction [2] | [Cl−]i in wild-type (WT) neurons ([3]; 15 DIV WT neurons) | [Cl−]i in Ts65Dn neurons ([3]; mature (15 DIV) Ts65Dn neurons) | repetitive behaviors in the grooming task [4] | diuretic effect (urine volume for 2 h) [5] | inhibition at 10 µM (NKCC2) [%] | Ca2+ influx upon GABA application [6] | level of alleged NKCC1 inhibition in the Ca2+ influx assay compared with the Cl− influx assay ([6]; 10 and 100 μM) | cell viability (fluorescence level upon KCl application) [6] | KCC2 inhibition (KCC2) [%]
1 | CCCCNc1cc(C(=O)O)cc(S(N)(=O)=O)c1Oc1ccccc1 [bumetanide] | significantly increased the urine volume | significantly reduced repetitive behaviors | this was not the case | rescued poor sociability | without significantly affecting | restored aberrant [Cl^−]i to physiological levels | non-significant trend toward WT levels | significantly increased the urine volume | 82.7 ± 20.4 | significantly reduced | corresponded to the levels obtained for the Cl^− influx assay | without affecting the cell viability | –
2 | NS(=O)(=O)c1cc(C(=O)O)c(NCc2ccco2)cc1Cl [furosemide] | – | – | variable inhibitory activity | – | – | – | – | – | – | significantly reduced | – | without affecting the cell viability | –
3 | CCCC[C@]1(C2CCCC2)Cc2cc(OCC(=O)O)c(Cl)c(Cl)c2C1=O [DIOA, R-(+)-[(2-n-Butyl-6,7-dichloro-2-cyclopentyl-2,3-dihydro-1-oxo-1H-inden-5-yl)oxy]acetic acid] | – | – | – | – | – | – | – | – | – | – | – | – | 37.6 ± 6.7
